Key:
Liver = experiment: Half life in mouse liver microsomes; type: ADME; settings: microsomes
[1] = Selectivity index, ratio of IC50 for human HepG2 cells to IC50 for CQ, MFQ-susceptible Plasmodium falciparum D6 clone Sierra 1/UNC isolate; type: toxicity, cell-based; settings: read-out: Ratio IC50
[2] = biological target: Botulinum neurotoxin type A (Clostridium botulinum) (UniProt P0DPI0); experiment: Inhibition of Clostridium botulinum recombinant BoNT/A light chain using N-terminal acetylated, C-terminal aminated SNAP-25 (187-203) as substrate at 20 uM by reverse-phase HPLC analysis
Botulinum neurotoxin type A (Clostridium botulinum), sequence (P0DPI0 2-448 limits assumed): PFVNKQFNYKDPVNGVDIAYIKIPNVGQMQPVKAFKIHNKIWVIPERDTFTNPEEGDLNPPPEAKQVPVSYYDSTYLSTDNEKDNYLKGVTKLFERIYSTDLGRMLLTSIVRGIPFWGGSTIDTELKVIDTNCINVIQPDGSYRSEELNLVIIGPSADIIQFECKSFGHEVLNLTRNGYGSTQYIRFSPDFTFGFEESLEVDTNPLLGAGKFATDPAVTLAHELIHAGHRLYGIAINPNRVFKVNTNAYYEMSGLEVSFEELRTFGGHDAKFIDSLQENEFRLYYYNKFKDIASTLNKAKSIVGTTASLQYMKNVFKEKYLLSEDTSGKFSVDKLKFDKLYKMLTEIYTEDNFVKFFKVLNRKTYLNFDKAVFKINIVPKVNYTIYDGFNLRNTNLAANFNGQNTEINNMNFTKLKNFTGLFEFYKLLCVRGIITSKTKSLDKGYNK
How it was run: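 Recombinant BoNT/A LC with SNAP-25 187–203 peptide substrate in 40 mM HEPES–0.05% Tween, pH 7.3, with 0.5 mg/mL BSA and 50 μM excess Zn, at 37 °C. Quenched with TFA; reverse-phase HPLC product/substrate peak areas give percent inhibition, run in duplicate.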

[3] = biological target: Botulinum neurotoxin type A (Clostridium botulinum, UniProt P0DPI0); experiment: Inhibition of Clostridium botulinum recombinant BoNT/A light chain using N-terminal acetylated, C-terminal aminated SNAP-25 (187-203) as substrate by reverse-phase HPLC analysis
Botulinum neurotoxin type A, sequence (P0DPI0 2-448 limits assumed): as above
How it was run: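 Same HPLC LC cleavage assay (pH 7.3 HEPES/Tween, BSA, excess Zn, 37 °C). […] Ki comes from velocity versus substrate at several inhibitor levels, globally fit to a competitive model.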

Plasmodium falciparum [4] = experiment: Antimalarial activity against CQ, MFQ-resistant Plasmodium falciparum TM91C235 clone Southeast asian isolate assessed as inhibition of parasite proliferation by MSF assay; type: functional, organism-based
How it was run: (§1)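 SYBR Green I fluorescence (MSF) microtiter drug-sensitivity assay: malarial DNA content is the measure of in vitro parasite proliferation. Resistance index is the IC90 ratio of the resistant strain to D6.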

[5] = Selectivity index, ratio of IC50 for human HepG2 cells to IC50 for CQ-resistant, MFQ-susceptible Plasmodium falciparum W2 clone Indochina 1 isolate; type: toxicity, cell-based; settings: read-out: Ratio IC50
Plasmodium falciparum [6] = experiment: Antimalarial activity against CQ-resistant, MFQ-susceptible Plasmodium falciparum W2 clone Indochina 1 isolate assessed as inhibition of parasite proliferation by MSF assay; type: functional, organism-based; how it was run: as §1
Plasmodium falciparum [7] = experiment: Resistance index, ratio of IC90 for CQ, MFQ-resistant Plasmodium falciparum TM91C235 clone Southeast asian isolate to IC90 for CQ, MFQ-susceptible Plasmodium falciparum D6 clone Sierra 1/UNC isolate; type: functional; how it was run: as §1
Liver microsome = experiment: Half life in human liver microsomes; type: ADME; settings: microsomes
Plasmodium falciparum [8] = experiment: Antimalarial activity against CQ, MFQ-susceptible Plasmodium falciparum D6 clone Sierra 1/UNC isolate assessed as inhibition of parasite proliferation by MSF assay; type: functional, organism-based; how it was run: as §1
Plasmodium falciparum [9] = experiment: Resistance index, ratio of IC90 for CQ-resistant, MFQ-susceptible Plasmodium falciparum W2 clone Indochina 1 isolate to IC90 for CQ, MFQ-susceptible Plasmodium falciparum D6 clone Sierra 1/UNC isolate; type: functional; how it was run: as §1
HepG2 = experiment: Cytotoxicity against human HepG2 cells assessed as cell viability after 48 hrs by MTT assay; type: cell-based; settings: HepG2, 48 h
[10] = Selectivity index, ratio of IC50 for human HepG2 cells to IC50 for CQ, MFQ-resistant Plasmodium falciparum TM91C235 clone Southeast asian isolate; type: toxicity, cell-based; settings: read-out: Ratio IC50
PBMC = experiment: Cytotoxicity against human PBMC assessed as inhibition of cell survival after 72 hrs; type: cell-based
How it was run: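 PBMC from heparinized healthy-donor blood (Histopaque) in RPMI-1640 with 10% FCS and PHA stimulation, 200 000 cells/well, with compounds in DMSO, 72 h at 37 °C, 6% CO2.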

[11] = biological target: Botulinum neurotoxin type A (Clostridium botulinum) (UniProt P0DPI0); experiment: Inhibition of Clostridium botulinum BoNT/A-mediated SNAP-25 cleavage in chicken embryo neurons assessed as intact SNAP-25 level at […] preincubated for 45 mins followed by co-incubation with BoNT/A for 3.5 hrs by western blot analysis in presence of 5 uL of 100 nM antibiotic bafilomycin; set-up: scale not given: the % may be the effect or the level left
[12] = biological target: Botulinum neurotoxin type A (Clostridium botulinum) (UniProt P0DPI0); experiment: Inhibition of Clostridium botulinum BoNT/A-mediated SNAP-25 cleavage in chicken embryo neurons assessed as intact SNAP-25 level at […] preincubated for 45 mins followed by co-incubation with BoNT/A for 3.5 hrs by western blot analysis; set-up: scale not given: the % may be the effect or the level left
[13] = biological target: Botulinum neurotoxin type A (Clostridium botulinum) (UniProt P0DPI0); experiment: Inhibition of Clostridium botulinum BoNT/A-mediated SNAP-25 cleavage in chicken embryo neurons assessed as intact SNAP-25 level at […] preincubated for 45 mins followed by co-incubation with BoNT/A for 3.5 hrs by western blot analysis in presence of 25 uL of 100 nM antibiotic bafilomycin; set-up: scale not given: the % may be the effect or the level left

CC(=O)O[C@H]1C[C@H]2[C@@H]([C@H](OC(C)=O)C[C@@H]3CC(=O)CC[C@@]32C)[C@@H]2CC[C@H]([C@H](C)CCCNCCCNc3ccnc4cc(Cl)ccc34)[C@@]12C
t1/2 (Liver): 6 min | selectivity ratio [1]: 182 | inhibition [2]: 72.9% | IC50 [3]: 2320 nM | IC50 (Plasmodium falciparum [4]): 9.19 nM | IC90 (Plasmodium falciparum [4]): 18.1 nM | selectivity ratio [5]: 161 | IC50 (Plasmodium falciparum [6]): 6.89 nM | IC90 (Plasmodium falciparum [6]): 12.1 nM | Ratio (Plasmodium falciparum [7]): 1.81 | t1/2 (Liver microsome): 14 min | IC50 (Plasmodium falciparum [8]): 6.12 nM | IC90 (Plasmodium falciparum [8]): 10 nM | Ratio (Plasmodium falciparum [9]): 1.21 | IC50 (HepG2): 1110 nM | selectivity ratio [10]: 121 | IC50 (PBMC): 2610 nM

CC(=O)O[C@H]1C[C@H]2[C@@H]([C@H](OC(C)=O)C[C@@H]3CC(=O)CC[C@@]32C)[C@@H]2CC[C@H]([C@H](C)CCCNCCNc3ccnc4cc(Cl)ccc34)[C@@]12C
t1/2 (Liver): 13 min | selectivity ratio [1]: 571 | inhibition [2]: 67.1% | IC50 [3]: 5700 nM | IC50 (Plasmodium falciparum [4]): 17.6 nM | IC90 (Plasmodium falciparum [4]): 36.8 nM | selectivity ratio [5]: 299 | IC50 (Plasmodium falciparum [6]): 6.47 nM | IC90 (Plasmodium falciparum [6]): 14.1 nM | Ratio (Plasmodium falciparum [7]): 8.06 | t1/2 (Liver microsome): 6 min | IC50 (Plasmodium falciparum [8]): 3.38 nM | IC90 (Plasmodium falciparum [8]): 4.56 nM | Ratio (Plasmodium falciparum [9]): 3.09 | IC50 (HepG2): 1930 nM | selectivity ratio [10]: 109 | IC50 (PBMC): 52200 nM

CC(=O)N[C@@H]1CC[C@@]2(C)[C@@H](C1)C[C@@H](OC(C)=O)[C@@H]1[C@@H]2C[C@H](OC(C)=O)[C@]2(C)[C@@H]([C@H](C)CCCNCCNc3ccnc4cc(Cl)ccc34)CC[C@@H]12
selectivity ratio [1]: 116 | Activity [11]: 28% | inhibition [2]: 74% | IC50 [3]: 2460 nM | IC50 (Plasmodium falciparum [4]): 15.2 nM | IC90 (Plasmodium falciparum [4]): 34.6 nM | selectivity ratio [5]: 126 | IC90 (Plasmodium falciparum [6]): 62.2 nM | Activity [12]: 16% | Ratio (Plasmodium falciparum [7]): 1.09 | IC50 (Plasmodium falciparum [8]): 16.6 nM | IC90 (Plasmodium falciparum [8]): 31.8 nM | Ratio (Plasmodium falciparum [9]): 1.96 | IC50 (HepG2): 1920 nM | selectivity ratio [10]: 126 | Activity [13]: 36%

CC(=O)O[C@H]1C[C@H]2[C@@H]([C@H](OC(C)=O)C[C@@H]3C[C@H](N)CC[C@@]32C)[C@@H]2CC[C@H]([C@H](C)CCCN(CCC[C@@H](C)[C@H]3CC[C@H]4[C@@H]5[C@H](OC(C)=O)C[C@@H]6C[C@H](N)CC[C@]6(C)[C@H]5C[C@H](OC(C)=O)[C@]34C)CCNc3ccnc4cc(Cl)ccc34)[C@@]12C
selectivity ratio [1]: 19 | Activity [11]: 96% | inhibition [2]: 82.2% | IC50 [3]: 3050 nM | IC50 (Plasmodium falciparum [4]): 85.9 nM | IC90 (Plasmodium falciparum [4]): 175 nM | selectivity ratio [5]: 21 | IC50 (Plasmodium falciparum [6]): 78 nM | IC90 (Plasmodium falciparum [6]): 105 nM | Activity [12]: 89% | Ratio (Plasmodium falciparum [7]): 1.54 | IC90 (Plasmodium falciparum [8]): 114 nM | Ratio (Plasmodium falciparum [9]): 0.92 | IC50 (HepG2): 1650 nM | selectivity ratio [10]: 19 | Activity [13]: 93%

CC(=O)O[C@H]1C[C@H]2[C@@H]([C@H](OC(C)=O)C[C@@H]3C[C@H](O)CC[C@@]32C)[C@@H]2CC[C@H]([C@H](C)CCCNCCNc3ccnc4cc(Cl)ccc34)[C@@]12C
t1/2 (Liver): 30 min | selectivity ratio [1]: 938 | inhibition [2]: 69.4% | IC50 [3]: 4680 nM | IC50 (Plasmodium falciparum [4]): 6.71 nM | IC90 (Plasmodium falciparum [4]): 13.3 nM | selectivity ratio [5]: 415 | IC90 (Plasmodium falciparum [6]): 10.7 nM | Ratio (Plasmodium falciparum [7]): 2.58 | t1/2 (Liver microsome): 7 min | IC50 (Plasmodium falciparum [8]): 2.91 nM | IC90 (Plasmodium falciparum [8]): 5.13 nM | Ratio (Plasmodium falciparum [9]): 2.08 | IC50 (HepG2): 2730 nM | selectivity ratio [10]: 407 | IC50 (PBMC): 2810 nM

Source: ChEMBL document CHEMBL3259704, “Second generation steroidal 4-aminoquinolines are potent, dual-target inhibitors of the botulinum neurotoxin serotype A metalloprotease and P. falciparum malaria” (J Med Chem, 2014)
